Results published in ChEMBL document CHEMBL1828575, “Design, synthesis and antiproliferative activities of biarylolefins based on polyhydroxylated and carbohydrate scaffolds” (Eur J Med Chem, 2011).
Calls of active or inactive are those of the source. No cut-off for these calls is given here.

Assays:
[1] = test system: PC-3; experiment: Cytotoxicity against human PC3 cells at 10^-6 M after 72 hrs by MTS assay; type: functional; conditions: PC-3, 72 h, read-out: GI
Summary of the method: (§1)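 Preliminary screen at 10^-5 and 10^-6 M. Cells were grown in RPMI with 10% fetal calf serum plus penicillin, streptomycin and fungizone under 5% CO₂, plated in 96-well plates, and dosed 24 h later from DMSO stocks (1% DMSO final, same in controls). After 72 h, MTS was added for 3 h at 37 °C and absorbance read at 490 nm. Inhibition was calculated as (1 − OD treated/OD control) × 100, in triplicate.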

[2] = test system: SF-268; experiment: Cytotoxicity against human SF268 cells at 10^-6 M after 72 hrs by MTS assay; type: functional; conditions: SF-268, 72 h, read-out: GI; summary of the method: as §1
[3] = test system: SK-OV-3; experiment: Cytotoxicity against human SKOV3 cells at 10^-6 M after 72 hrs by MTS assay; type: functional; conditions: SK-OV-3, 72 h, read-out: GI; summary of the method: as §1
[4] = test system: OVCAR-8; experiment: Cytotoxicity against human OVCAR8 cells at 10^-6 M after 72 hrs by MTS assay; type: functional; conditions: OVCAR-8, 72 h, read-out: GI; summary of the method: as §1
[5] = test system: MIA PaCa-2; experiment: Cytotoxicity against human MIAPaCa2 cells at 10^-6 M after 72 hrs by MTS assay; type: functional; conditions: MIA PaCa-2, 72 h, read-out: GI
[6] = test system: HL-60; experiment: Cytotoxicity against human HL60 cells at 10^-6 M after 72 hrs by MTS assay; type: functional; conditions: HL-60, 72 h, read-out: GI
Summary of the method: (§2)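 Cells grown in RPMI with 10% fetal calf serum, penicillin, streptomycin and fungizone under 5% CO₂. Plated in 96-well plates and dosed 24 h later with compound in DMSO (1% final DMSO; controls got DMSO alone). After 72 h, MTS was added for 3 h at 37 °C and A490 read. Inhibition = (1 − OD treated/OD control) × 100, in triplicate.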

[7] = Cytotoxicity against human HL60R cells at 10^-6 M after 72 hrs by MTS assay; type: functional; conditions: read-out: GI; summary of the method: as §2
[8] = test system: K562; experiment: Cytotoxicity against human K562 cells at 10^-6 M after 72 hrs by MTS assay; type: functional; conditions: K562, 72 h, read-out: GI; summary of the method: as §2
[9] = test system: HCT-116; experiment: Cytotoxicity against human HCT116 cells at 10^-5 M after 72 hrs by MTS assay; type: functional; conditions: HCT-116, 72 h, read-out: GI; summary of the method: as §2
[10] = test system: HT-29; experiment: Cytotoxicity against human HT-29 cells at 10^-5 M after 72 hrs by MTS assay; type: functional; conditions: HT-29, 72 h, read-out: GI; summary of the method: as §2
[11] = test system: HCT-15; experiment: Cytotoxicity against human HCT15 cells at 10^-5 M after 72 hrs by MTS assay; type: functional; conditions: HCT-15, 72 h, read-out: GI; summary of the method: as §2
[12] = test system: MCF7; experiment: Cytotoxicity against human MCF7 cells at 10^-5 M after 72 hrs by MTS assay; type: functional; conditions: MCF7, 72 h, read-out: GI
[13] = Cytotoxicity against human MDA231 cells at 10^-5 M after 72 hrs by MTS assay; type: functional; conditions: MDA-MB-231, 72 h, read-out: GI; summary of the method: as §1
[14] = test system: A549; experiment: Cytotoxicity against human A549 cells at 10^-5 M after 72 hrs by MTS assay; type: functional; conditions: A549, 72 h, read-out: GI; summary of the method: as §2
[15] = test system: PC-3; experiment: Cytotoxicity against human PC3 cells at 10^-5 M after 72 hrs by MTS assay; type: functional; conditions: PC-3, 72 h, read-out: GI; summary of the method: as §1
[16] = test system: SF-268; experiment: Cytotoxicity against human SF268 cells at 10^-5 M after 72 hrs by MTS assay; type: functional; conditions: SF-268, 72 h, read-out: GI; summary of the method: as §1
[17] = test system: SK-OV-3; experiment: Cytotoxicity against human SKOV3 cells at 10^-5 M after 72 hrs by MTS assay; type: functional; conditions: SK-OV-3, 72 h, read-out: GI; summary of the method: as §1
[18] = test system: OVCAR-8; experiment: Cytotoxicity against human OVCAR8 cells at 10^-5 M after 72 hrs by MTS assay; type: functional; conditions: OVCAR-8, 72 h, read-out: GI; summary of the method: as §1
[19] = test system: MIA PaCa-2; experiment: Cytotoxicity against human MIAPaCa2 cells at 10^-5 M after 72 hrs by MTS assay; type: functional; conditions: MIA PaCa-2, 72 h, read-out: GI
[20] = test system: HL-60; experiment: Cytotoxicity against human HL60 cells at 10^-5 M after 72 hrs by MTS assay; type: functional; conditions: HL-60, 72 h, read-out: GI; summary of the method: as §2
[21] = Cytotoxicity against human HL60R cells at 10^-5 M after 72 hrs by MTS assay; type: functional, HL-60; conditions: read-out: GI; summary of the method: as §2
[22] = test system: K562; experiment: Cytotoxicity against human K562 cells at 10^-5 M after 72 hrs by MTS assay; type: functional; conditions: K562, 72 h, read-out: GI; summary of the method: as §2
[23] = species: Ovis aries; experiment: Inhibition of sheep brain tubulin polymerization at 10 uM
Summary of the method: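 Microtubule protein from sheep brain, purified by two assembly/disassembly cycles (37 °C/0 °C), in 100 mM MES pH 6.6, 1 mM EGTA, 0.5 mM MgCl₂. Compounds in DMSO were tested at a single concentration, with incubation at 37 °C for 10 min and then 0 °C for 5 min before measuring assembly rate, following a modified Guénard protocol.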

[24] = test system: HCT-116; experiment: Cytotoxicity against human HCT116 cells at 10^-6 M after 72 hrs by MTS assay; type: functional; conditions: HCT-116, 72 h, read-out: GI; summary of the method: as §2
[25] = test system: HT-29; experiment: Cytotoxicity against human HT-29 cells at 10^-6 M after 72 hrs by MTS assay; type: functional; conditions: HT-29, 72 h, read-out: GI; summary of the method: as §2
[26] = test system: HCT-15; experiment: Cytotoxicity against human HCT15 cells at 10^-6 M after 72 hrs by MTS assay; type: functional; conditions: HCT-15, 72 h, read-out: GI; summary of the method: as §2
[27] = test system: MCF7; experiment: Cytotoxicity against human MCF7 cells at 10^-6 M after 72 hrs by MTS assay; type: functional; conditions: MCF7, 72 h, read-out: GI
[28] = Cytotoxicity against human MDA231 cells at 10^-6 M after 72 hrs by MTS assay; type: functional; conditions: MDA-MB-231, 72 h, read-out: GI; summary of the method: as §1
[29] = test system: A549; experiment: Cytotoxicity against human A549 cells at 10^-6 M after 72 hrs by MTS assay; type: functional; conditions: A549, 72 h, read-out: GI; summary of the method: as §2
[30] = Cytotoxicity against human NCI60 cells assessed as cellular growth at 10 uM after 48 hrs by SRB assay relative to untreated control; type: functional
Summary of the method: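 NCI-60 panel lines grown in RPMI 1640 with 5% FBS and 2 mM L-glutamine. Plated at 5000–40,000 cells/well and preincubated 24 h at 37 °C, 5% CO₂, with time-zero plates fixed in TCA. Compounds, dissolved in DMSO and diluted in medium, were applied for 48 h. Cells were TCA-fixed (10% final for adherent, 16% for suspension) and stained with 0.4% SRB in 1% acetic acid. Dye was solubilised in 10 mM Tris base and read at 515 nm; growth was expressed as a percentage of untreated control.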

SMILES: COc1cc(C(=C(CO)CO)c2cc(OC)c(OC)c(OC)c2)cc(OC)c1OC
- inhibition of growth at 1 µM [1]: 18%
- inhibition of growth at 1 µM [2]: 13%
- inhibition of growth at 1 µM [3]: 13%
- inhibition of growth at 1 µM [4]: 0%
- inhibition of growth at 1 µM [5]: 0%
- inhibition of growth at 1 µM [6]: 17%
- inhibition of growth at 1 µM [7]: 17%
- inhibition of growth at 1 µM [8]: 4%
- inhibition of growth at 10 µM [9]: 0%
- inhibition of growth at 10 µM [10]: 0%
- inhibition of growth at 10 µM [11]: 22%
- inhibition of growth at 10 µM [12]: 31%
- inhibition of growth at 10 µM [13]: 42%
- inhibition of growth at 10 µM [14]: 13%
- inhibition of growth at 10 µM [15]: 26%
- inhibition of growth at 10 µM [16]: 35%
- inhibition of growth at 10 µM [17]: 14%
- inhibition of growth at 10 µM [18]: 0%
- inhibition of growth at 10 µM [19]: 0%
- inhibition of growth at 10 µM [20]: 40%
- inhibition of growth at 10 µM [21]: 0%
- inhibition of growth at 10 µM [22]: 25%
- tubulin polymerization inhibition call (active/not active) [23]: inactive
- inhibition of growth at 1 µM [24]: 6%
- inhibition of growth at 1 µM [25]: 0%
- inhibition of growth at 1 µM [26]: 8%
- inhibition of growth at 1 µM [27]: 8%
- inhibition of growth at 1 µM [28]: 0%
- inhibition of growth at 1 µM [29]: 0%

SMILES: COc1cc(C(=C2O[C@@H]([C@H]3COC(C)(C)O3)[C@H]3OC(C)(C)O[C@@H]23)c2cc(OC)c(OC)c(OC)c2)cc(OC)c1OC
- Activity [30]: 105%

SMILES: COc1cc(/C(=C2\O[C@@H]([C@H]3COC(C)(C)O3)[C@H]3OC(C)(C)O[C@@H]23)c2ccc3c(c2)OCO3)cc(OC)c1OC
- Activity [30]: 61%

SMILES: COc1cc(C(=C(COC(C)=O)COC(C)=O)c2ccc3ccccc3c2)cc(OC)c1OC
- inhibition of growth at 1 µM [1]: 18%
- inhibition of growth at 1 µM [2]: 17%
- inhibition of growth at 1 µM [3]: 12%
- inhibition of growth at 1 µM [4]: 0%
- inhibition of growth at 1 µM [5]: 4%
- inhibition of growth at 1 µM [6]: 11%
- inhibition of growth at 1 µM [7]: 19%
- inhibition of growth at 1 µM [8]: 12%
- inhibition of growth at 10 µM [9]: 20%
- inhibition of growth at 10 µM [10]: 22%
- inhibition of growth at 10 µM [11]: 65%
- inhibition of growth at 10 µM [12]: 17%
- inhibition of growth at 10 µM [13]: 74%
- inhibition of growth at 10 µM [14]: 45%
- inhibition of growth at 10 µM [15]: 62%
- inhibition of growth at 10 µM [16]: 81%
- inhibition of growth at 10 µM [17]: 46%
- inhibition of growth at 10 µM [18]: 6%
- inhibition of growth at 10 µM [19]: 15%
- inhibition of growth at 10 µM [20]: 82%
- inhibition of growth at 10 µM [21]: 41%
- inhibition of growth at 10 µM [22]: 83%
- tubulin polymerization inhibition call (active/not active) [23]: inactive
- inhibition of growth at 1 µM [24]: 0%
- inhibition of growth at 1 µM [25]: 0%
- inhibition of growth at 1 µM [26]: 8%
- inhibition of growth at 1 µM [27]: 10%
- inhibition of growth at 1 µM [28]: 0%
- inhibition of growth at 1 µM [29]: 3%

SMILES: COc1ccc(C(=C(COC(C)=O)COC(C)=O)c2cc(OC)c(OC)c(OC)c2)cc1O[Si](C)(C)C(C)(C)C
- tubulin polymerization inhibition call (active/not active) [23]: inactive

SMILES: COc1cc(/C(=C2\O[C@@H]([C@H](O)CO)[C@H]3OC(C)(C)O[C@@H]23)c2ccc3ccccc3c2)cc(OC)c1OC
- Activity [30]: 96%

SMILES: COc1cc([C@@H]2c3cc4c(cc3C[C@H]3COC(=O)[C@@H]32)OCO4)cc(OC)c1OC
- tubulin polymerization inhibition call (active/not active) [23]: Active
